Measured values as given in ChEMBL document CHEMBL1124145, “Dinucleotide analogues as inhibitors of thymidine kinase, thymidylate kinase, and ribonucleotide reductase” (J Med Chem, 1988).

Experiments:
Assay type in all cases: cell-based
[1] = target: T1, Thymidylate kinase (Homo sapiens, UniProt P23919); assay: Concentration required to reduce Thymidylate kinase rate by 50% in human blast cells
T1 sequence (P23919 whole entry): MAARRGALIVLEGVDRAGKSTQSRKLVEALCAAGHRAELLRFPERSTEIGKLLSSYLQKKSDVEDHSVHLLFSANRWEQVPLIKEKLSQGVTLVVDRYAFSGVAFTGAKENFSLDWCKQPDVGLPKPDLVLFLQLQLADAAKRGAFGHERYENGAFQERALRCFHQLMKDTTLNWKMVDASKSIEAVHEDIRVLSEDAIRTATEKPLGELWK
Method in brief: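 Enzyme: dialyzed extract of blast cells from an acute myeloid leukemia patient. Data were fitted by nonlinear least-squares regression to response = a + b ln[inhibitor], error weighting 1/(γ+γ)^2, and the IC50 was derived from the fit.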

[2] = Concentration required to reduce Ribonucleotide reductase rate by 50% in L1210 cells
Method in brief: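 Enzyme: crude L1210 extract brought to pH 5.2 with 1 M acetic acid; the precipitate was dissolved in 50 mM Tris-HCl pH 8.0. CDP reductase activity was measured by a published method. Data were fitted by nonlinear least-squares regression to response = a + b ln[inhibitor] with weighted error, and the IC50 was taken from the fit.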

[3] = Concentration required to reduce thymidine kinase rate by 50% in L1210 cells
Method in brief: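 Cytoplasmic isoenzyme affinity-purified from L1210 cells. Reaction: 1 mM ATP, 1 mM MgCl2, 10 μM [3H]thymidine (150 μCi/μmol), 5% sucrose, 40 mM Tris pH 7.8. Inhibitor ranged 0-500 μM. Inhibitor concentrations were verified by UV absorbance at 260 nm.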

Structure (SMILES) | IC50 [1] | IC50 [2] | IC50 [3]
Cc1cn([C@H]2C[C@H](O)[C@@H](COP(=O)(O)OP(=O)(O)OP(=O)(O)OP(=O)(O)OP(=O)(O)OC[C@H]3O[C@@H](n4cnc5c(N)ncnc54)[C@H](O)[C@@H]3O)O2)c(=O)[nH]c1=O | 8 µM | 14 µM | 2.5 µM
Cc1cn([C@H]2C[C@H](O)[C@@H](CO[P@@](=O)(O)O[P@@](=O)(O)O[P@@](=O)(O)O[P@@](=O)(O)OC[C@H]3O[C@@H](n4cnc5c(N)ncnc54)[C@H](O)[C@@H]3O)O2)c(=O)[nH]c1=O | 290 µM | 77 µM | 15 µM
Cc1cn(C2C[C@H](O)[C@@H](COP(=O)(O)OP(=O)(O)OP(=O)(O)OP(=O)(O)OP(=O)(O)OP(=O)(O)OC[C@H]3OC(n4cnc5c(N)ncnc54)[C@H](O)[C@@H]3O)O2)c(=O)[nH]c1=O (some centres undefined) | 6 µM | 20 µM | –
Cc1cn(C2C[C@H](O)[C@@H](COP(=O)(O)CP(=O)(O)OP(=O)(O)OC[C@H]3OC(n4cnc5c(N)ncnc54)[C@H](O)[C@@H]3O)O2)c(=O)[nH]c1=O (some centres undefined) | 730 µM | 460 µM | > 500 µM
Nc1ncnc2c1ncn2C1O[C@H](COP(=O)(O)OP(=O)(O)OP(=O)(O)OP(=O)(O)OP(=O)(O)OC[C@H]2OC(n3cnc4c(N)ncnc43)[C@H](O)[C@@H]2O)[C@@H](O)[C@H]1O (some centres undefined) | > 1000 µM | – | –
Cc1cn(C2C[C@H](O)[C@@H](COP(=O)(O)OP(=O)(O)OP(=O)(O)OC[C@H]3OC(n4cnc5c(N)ncnc54)[C@H](O)[C@@H]3O)O2)c(=O)[nH]c1=O (some centres undefined) | 1230 µM | > 500 µM | > 500 µM
Cc1cn(C2C[C@H](O)[C@@H](COP(=O)(O)CP(=O)(O)OP(=O)(O)OP(=O)(O)OP(=O)(O)OC[C@H]3OC(n4cnc5c(N)ncnc54)[C@H](O)[C@@H]3O)O2)c(=O)[nH]c1=O (some centres undefined) | 6 µM | 130 µM | 9.2 µM
Cc1cn(C2C[C@H](O)[C@@H](COP(=O)(O)CP(=O)(O)OP(=O)(O)OP(=O)(O)OP(=O)(O)OP(=O)(O)OC[C@H]3OC(n4cnc5c(N)ncnc54)[C@H](O)[C@@H]3O)O2)c(=O)[nH]c1=O (some centres undefined) | 4 µM | 230 µM | 19.7 µM
Cc1cn(C2C[C@H](O)[C@@H](COP(=O)(O)CP(=O)(O)OP(=O)(O)OP(=O)(O)OC[C@H]3OC(n4cnc5c(N)ncnc54)[C@H](O)[C@@H]3O)O2)c(=O)[nH]c1=O (some centres undefined) | 340 µM | 300 µM | 17 µM
